This is one part of a sample in which hits are shown more often than they occur.
bCat KO growth = beta-catenin-lacking colon tumor cell growth suppression. AID 818. HCT116 beta-catenin knockout viability, CellTiter-Glo, 60 h; hits give low values. viability, % at 10 µM. 140,000 tested, 1.5% active;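 active means viability at or under a set limit, the compound median less 4 SD, cut at about 6% in these data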;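 further: 0% = Hyamine 1622 control at 20 µM and 100% = untreated cell control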
H69AR growth 86K = growth inhibitors of human H69AR lung tumor cells; 85,000 tested, 6% active; H69AR lung tumor viability, ATP luminescence, 72 h; hits give low values; AID 598; viability, % at 10 µM;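 active means viability at or below 40%; inactive means viability above 40%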;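 further: multidrug resistant small cell line overexpressing MRP-1 efflux transporter; 100% = mean luminescence of untreated control wells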
Fibroblast inh = blocks proliferation of human lung fibroblasts; LL 47 human lung fibroblast viability, ATP luminescence; hits give low values; viability, % at 10 µM; 85,000 tested, 1.1% active; AID 719;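 active means viability at or below 50% in the single dose screen; inactive means viability above 50%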;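 further: compound exposure lasted 72 h before the ATP readout; 100% = median luminescence of untreated cell-only wells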
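Test system: LL 47 human lung fibroblasts / Incubation: 72 h compound exposure at 37 °C after overnight plating / Technique: luminescent ATP detection, CellTiter-Glo / Compound dosing: 0.1% DMSO in all compound wells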
HUVEC prolif 384 = blocks proliferation of human endothelial cells; 86,000 tested, 1.1% active; viability, % at 10 µM (by protocol); HUVEC proliferation, CellTiter-Glo luminescence, 72 h; hits give low values;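 active means viability at or below 30%; inactive means viability above 30%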;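 further: 100% = median luminescence of DMSO-only cell control wells on each plate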
PTEN del growth = growth suppressors of cells with PTEN tumor suppressor deletion | AID 827 | HCT116 PTEN-null viability, CellTiter-Glo, 60 h; hits give low values | 140,000 tested, 1.2% active | viability, % at 10 µM;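 active means viability at or below a set limit, 4 SD under the median of all tested compounds, cut at about 3.7% in these data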;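 further: PTEN knockout HCT116 line with beta catenin targeted HCT116 as companion control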
* hit, by the source's call; · = no result shown.

SMILES | bCat KO growth | H69AR growth 86K | Fibroblast inh | HUVEC prolif 384 | PTEN del growth
COc1cccc(-c2nnc3n2N=C(c2cc(OC)ccc2OC)CS3)c1 | 57 | · | · | · | 61
O=S(=O)(NNc1ccc(Cl)nn1)c1ccc(F)cc1 | 78 | · | · | · | 87
O=c1cc(CN2CCN(c3ccccc3)CC2)c2cc(O)c(-c3ccccc3)cc2o1 | 87 | 5.0* | 48* | 35 | 84
Cc1ccc2nc(NC(=O)c3ccc(NS(=O)(=O)c4cccs4)cc3)sc2c1 | 74 | · | · | · | 71
COc1ccccc1C(=O)O/N=C1/CCCc2c1ccc(OC)c2[N+](=O)[O-] | 92 | 63 | 103 | 100 | 85
COc1ccc(C(C(=O)NC2CCCC2)N(C(=O)c2snc(-c3ccc(F)cc3)c2N)c2ccc(OC)cc2)cc1 (stereo not drawn) | 71 | · | · | · | 62
O=C(N/N=C/c1cccs1)/C(=C/c1ccccc1)NC(=O)c1ccccc1 | 100 | · | · | · | 93
CN1CCN(c2ccccc2NC(=O)c2ccc(OCc3ccccc3)cc2)CC1 | 3.4* | · | 95 | 17* | 6
Clc1ccc(-c2nc(NCCN3CCOCC3)c3ccccc3n2)cc1 | 57 | 86 | 89 | 9.6* | 44
COc1cccc(-c2nnc(Nc3nc4c(F)cccc4s3)o2)c1 | 71 | 50 | 87 | 16* | 73
O=C(CSc1nc2c(cnn2-c2ccccc2)c(=O)[nH]1)c1ccc(Cl)cc1 | 93 | 36* | 98 | 88 | 103
C=CCNCCOc1ccc(C(C)(C)c2ccccc2)cc1 | 74 | · | · | · | 77
Cc1onc(-c2ccccc2Cl)c1C(=O)N1CCCc2ccccc21 | 59 | 23* | 91 | 90 | 70
CNC(=O)c1c(O)c2cccc3c2n(c1=O)CC3 | · | 103 | 95 | 102 | ·
CCN(CC)Cc1ccccc1Sc1ccccc1 | 90 | · | · | · | 95
Brc1ccccc1OCCCn1cnc2ccccc21 | 93 | 72 | 94 | 16* | ·
CN(C)c1ccc(N2CN=C3SCC(=O)N3C2)cc1 | 65 | 53 | 106 | 82 | 78
Cc1noc2ncnc(Sc3c(Cl)cccc3Cl)c12 | 11 | 16* | 49* | 52 | 8
COc1ccc(C(=O)NC(=S)NC(C)(C)C)cc1Br | 93 | · | · | · | 82
COc1ccc(OC)c(NC(=O)C2COc3ccccc3O2)c1 (stereo not drawn) | 96 | 69 | 102 | 87 | 95
COc1cc(NC(=O)c2cc(-c3cccs3)on2)cc(OC)c1OC | 59 | 23* | 96 | 67 | 55
Cc1cccc(Cn2nnc3c2C(=O)c2ccccc2C3=O)c1 | 4.5* | 13* | 70 | 3.4* | 3.0*
O=C(Oc1ccccc1)c1cccc2cccnc12 | 3.3* | 0.8* | 36* | 87 | 1.7*
COc1ccc2[nH]c3nc(SCc4nnc(-c5ccccc5)o4)nnc3c2c1 | 81 | 9.3* | 101 | 65 | 73
Cc1nn(-c2ccccc2)c(OC(=O)c2cccs2)c1S(=O)(=O)c1ccccc1 | 105 | · | · | · | 105
SMILES | bCat KO growth | H69AR growth 86K | Fibroblast inh | HUVEC prolif 384 | PTEN del growth
CCCN(CCC)C(=O)CC(c1ccccc1)c1cc(Br)ccc1O (stereo not drawn) | 84 | 3.5* | 80 | 66 | 72
CCn1ncc([N+](=O)[O-])c1C(=O)Nc1ccc(C(=O)N2CCCCC2)cc1 | 94 | · | · | · | 88
COC(=O)COc1ccc(/C=N/NC(=O)c2ccc(N(Cc3ccccc3)S(C)(=O)=O)cc2)cc1 | 90 | · | · | · | 93
Cc1ccc(C(=O)N/C(=C\c2cccs2)C(=O)NCCc2c[nH]c3ccccc23)cc1 | 67 | · | · | · | 62
Cc1cc(N)n2ncc(-c3ccccc3)c2n1 | 90 | 72 | 95 | 95 | 102
O=C(CN1CCCC1)Nc1ccc(-c2nc3cc(NC(=O)CN4CCCC4)ccc3o2)cc1 | 2.4* | 47 | 23* | 65 | 3.7*
CCSC1=N/C(=C\c2ccc(C(=O)O)cc2)C(=O)S1 | 96 | 82 | 100 | 91 | 101
CCOC(=O)C(=O)c1cn(C2OCC(OC(C)=O)C(OC(C)=O)C2OC(C)=O)c2ccccc12 (stereo not drawn) | 106 | · | · | · | 99
CCOCCCNC(=O)C1CCN(c2cc(C)nc3c(-c4ccc(OC)c(OC)c4)c(C)nn23)CC1 | 72 | 33* | 106 | 106 | 63
Cc1noc(C)c1C(=O)N1CCc2ccccc21 | 113 | 90 | 95 | 97 | 108
CCOC(=O)N1CCN(C(=O)c2ccccc2-c2ccccc2)CC1 | 20 | 19* | 68 | 62 | 24
COc1ccc(CNC(=O)C(c2ccncc2)N(C(=O)Cc2cccs2)c2ccccc2)cc1 (stereo not drawn) | 83 | · | · | · | 101
CCOC(=O)c1cc2c(N)c(C(=O)c3cc(C#N)c(SC)nc3C)sc2nc1C | 66 | 16* | · | 42 | 17
Cc1cc(C(=O)COC(=O)Cc2n[nH]c(=O)c3ccccc23)c(C)n1-c1ccc2c(c1)OCO2 | 33 | · | · | · | 32
OC(CCCN1CCC(O)(c2ccc(Cl)cc2)CC1)c1ccc(F)cc1 (stereo not drawn) | 0.6* | 81 | 88 | 116 | 0.7*
CCOC(=O)c1nc(Nc2ccc(C(=O)O)cc2)c2ccccc2n1 | 102 | 105 | 100 | 97 | 91
COc1ccccc1NC(=S)N1CCC(c2nc3cc(C)c(C)cc3[nH]2)CC1 | 86 | · | · | · | 81
CCOC(=O)c1ccc(Oc2cc(C)nc(SC)n2)cc1 | 19 | 22* | 80 | 62 | 17
Cc1ccc2c(c1)c1c3n2CCCNC3CCC1 (stereo not drawn) | 74 | · | · | · | 75
COc1ccc(N(CC(=O)Nc2cccc(N(C)S(C)(=O)=O)c2)S(C)(=O)=O)cc1OC | 85 | 99 | 95 | 97 | 86
CC1CCC(C(C)C)C(OC(=O)Cn2c(-c3ccccc3)[n+](C)c3ccccc32)C1 (stereo not drawn) | 1.4* | · | · | · | 1.9*
Cc1ccc(-c2nnc3ccc(SCC(=O)N4CCc5ccccc54)nn23)cc1 | 89 | 32* | 85 | 45 | 94
C=CCn1c(SCC(=O)Nc2sccc2C(N)=O)nc2sc(CC)cc2c1=O | 71 | 40* | 86 | 73 | 75
Cc1noc2ncnc(Sc3ccccc3Cl)c12 | 7 | 2.0* | 68 | 18* | 8
CCCC(=O)NC(C)C(c1cccs1)N1CCN(C)CC1 (stereo not drawn) | 95 | 97 | 100 | 90 | 101
SMILES | bCat KO growth | H69AR growth 86K | Fibroblast inh | HUVEC prolif 384 | PTEN del growth
COc1nc(OC)nc(N2CCC(C(=O)NCC3CCCCC3)CC2)n1 | 80 | 31* | 98 | 105 | 90
NNC(=O)COc1cccc2cccnc12 | 101 | 101 | 92 | 98 | 111
COc1cc(C(c2nnnn2C(C)(C)C)N2CCN(c3nc4ccccc4s3)CC2)ccc1O (stereo not drawn) | 70 | 9.0* | 84 | 96 | 73
CCOC(=O)c1c(C)c(C(=O)Nc2ccc(N(C)C)cc2)c(C)n1CC | 21 | 19* | 57 | 54 | 21
CCCCSc1nc2c(cnn2-c2ccc(Cl)cc2)c(=O)[nH]1 | 97 | 51 | 88 | 87 | 78
O=C(Oc1c(Cl)cc(Cl)c2cccnc12)c1cccs1 | 12 | 27* | 61 | 48 | 12

From PubChem BioAssay
